From ChEMBL document CHEMBL1156470, “Inhibition of the activation of multiple serine proteases with a cathepsin C inhibitor requires sustained exposure to prevent pro-enzyme processing” (J Biol Chem, 2007)
Calls of active or inactive are those of the source. No cut-off for these calls is given here. Non-standard residues stand in square brackets, D forms with d. Residues, ends and D or L forms follow the SMILES beside them. *: point of attachment. Phe(4-I) = N[C@@H](Cc1ccc(I)cc1)C(=O)O; CHN2 = [N-]=[N+]=C*

What was measured:
Cathepsin G [1] = biological target: T1, Cathepsin G (Homo sapiens, UniProt P08311); test: Blockade of cathepsin G processing in human U937 cells by densitometry; type: cell-based, U-937
T1 sequence (P08311 whole entry): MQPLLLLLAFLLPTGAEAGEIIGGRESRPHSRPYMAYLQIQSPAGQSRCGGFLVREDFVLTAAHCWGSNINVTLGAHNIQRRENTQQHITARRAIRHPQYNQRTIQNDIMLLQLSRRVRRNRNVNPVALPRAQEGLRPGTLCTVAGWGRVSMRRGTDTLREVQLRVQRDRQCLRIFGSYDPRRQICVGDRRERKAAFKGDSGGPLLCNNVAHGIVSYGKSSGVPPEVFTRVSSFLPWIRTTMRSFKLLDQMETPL
Summary of the method: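 U937 cells washed, plated at 2×10^6 cells/ml in methionine/glutamine-free RPMI, inhibitor or 0.5% Me₂SO added during 30 min starvation, pulsed with [³⁵S]methionine (10 μCi/ml) 30 min, re-seeded in complete medium with inhibitor and chased 3 h. Lysates bound to aprotinin-agarose 1 h at room temperature, SDS-PAGE and fluorography. CG band quantitated by densitometry as % inhibition vs vehicle.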

Neutrophil elastase [2] = biological target: T2, Neutrophil elastase (Mus musculus, UniProt Q3UP87); test: Inhibition of neutrophil elastase activation in beta-estradiol differentiated mouse EcoM-G cells after 24 hrs; type: cell-based
T2 sequence (Q3UP87 whole entry): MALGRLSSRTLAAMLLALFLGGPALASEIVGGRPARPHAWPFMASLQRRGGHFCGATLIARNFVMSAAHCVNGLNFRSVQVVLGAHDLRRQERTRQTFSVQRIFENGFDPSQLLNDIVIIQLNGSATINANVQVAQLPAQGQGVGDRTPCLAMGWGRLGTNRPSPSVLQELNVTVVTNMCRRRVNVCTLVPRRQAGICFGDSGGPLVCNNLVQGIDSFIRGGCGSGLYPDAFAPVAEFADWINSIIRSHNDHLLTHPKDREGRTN
Summary of the method: (§1)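 EcoM-G cells (cultures <3 months old) washed and seeded at 0.5×10^6 cells/ml without β-estradiol. After 24 h, compound added in Me₂SO (final 0.5%), then cells differentiated a further 24 h, harvested and lysed. NE assayed with 400 μM MeOSuc-AAPV-AMC, CG with 1 mM Suc-AAPF-pNA (405 nm, 5 min), Pr-3 with 10 μM internally quenched substrate (ex 328/em 393 nm), all from the same lysates. IC50 from four-parameter Hill fit.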

Cathepsin G [3] = biological target: T3, Cathepsin G (Mus musculus, UniProt P28293); test: Inhibition of cathepsin G activation in beta-estradiol differentiated mouse EcoM-G cells after 24 hrs; type: cell-based; summary of the method: as §1
T3 sequence (P28293 whole entry): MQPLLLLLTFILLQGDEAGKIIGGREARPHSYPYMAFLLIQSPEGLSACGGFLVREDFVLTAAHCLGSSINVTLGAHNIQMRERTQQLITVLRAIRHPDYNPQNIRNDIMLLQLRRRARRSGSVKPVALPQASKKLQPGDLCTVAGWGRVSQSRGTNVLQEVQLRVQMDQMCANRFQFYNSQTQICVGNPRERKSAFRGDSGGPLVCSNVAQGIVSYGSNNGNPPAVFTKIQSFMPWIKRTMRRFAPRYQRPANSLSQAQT

Myeloblastin [4] = biological target: T4, Myeloblastin (Mus musculus, UniProt Q61096); test: Inhibition of proteinase-3 activation in beta-estradiol differentiated mouse EcoM-G cells after 24 hrs; type: cell-based; summary of the method: as §1
T4 sequence (Q61096 whole entry): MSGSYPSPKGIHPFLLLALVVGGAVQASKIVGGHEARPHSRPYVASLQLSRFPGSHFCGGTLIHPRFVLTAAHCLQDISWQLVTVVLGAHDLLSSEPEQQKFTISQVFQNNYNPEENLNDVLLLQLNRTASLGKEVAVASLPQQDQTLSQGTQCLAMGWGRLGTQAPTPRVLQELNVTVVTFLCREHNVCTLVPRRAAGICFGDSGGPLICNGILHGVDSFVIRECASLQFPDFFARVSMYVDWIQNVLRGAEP

Dipeptidyl peptidase 1 [5] = biological target: T5, Dipeptidyl peptidase 1 (Homo sapiens, UniProt P53634); test: Inhibition of human recombinant cathepsin C after 10 mins
T5 sequence (P53634 25-134 limits assumed): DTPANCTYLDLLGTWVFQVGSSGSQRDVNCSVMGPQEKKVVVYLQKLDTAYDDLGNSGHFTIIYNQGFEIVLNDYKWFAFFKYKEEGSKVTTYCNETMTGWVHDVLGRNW
T5 sequence (P53634 231-394 limits assumed): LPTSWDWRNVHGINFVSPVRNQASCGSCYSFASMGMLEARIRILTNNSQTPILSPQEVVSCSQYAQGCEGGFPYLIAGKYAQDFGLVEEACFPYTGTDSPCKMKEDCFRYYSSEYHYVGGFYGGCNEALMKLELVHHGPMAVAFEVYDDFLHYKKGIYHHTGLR
T5 sequence (P53634 395-463 limits assumed): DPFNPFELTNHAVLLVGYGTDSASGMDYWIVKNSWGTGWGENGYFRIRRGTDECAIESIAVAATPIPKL
Summary of the method: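 Recombinant human cathepsin C at 1 nM in 25 mM MES pH 6.0, 50 mM NaCl, 5 mM DTT, with 50 μM Gly-Arg-AMC (twice Km). Enzyme preincubated with inhibitor 10 min, then substrate added, at room temperature. Fluorogenic AMC release.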

Cathepsin B = Cathepsin B (Homo sapiens, UniProt P07858); test: Inhibition of human recombinant cathepsin B after 10 mins
Cathepsin S = Cathepsin S (Homo sapiens, UniProt P25774); test: Inhibition of human recombinant cathepsin S after 10 mins
Chain of Cathepsin S (P25774 whole entry): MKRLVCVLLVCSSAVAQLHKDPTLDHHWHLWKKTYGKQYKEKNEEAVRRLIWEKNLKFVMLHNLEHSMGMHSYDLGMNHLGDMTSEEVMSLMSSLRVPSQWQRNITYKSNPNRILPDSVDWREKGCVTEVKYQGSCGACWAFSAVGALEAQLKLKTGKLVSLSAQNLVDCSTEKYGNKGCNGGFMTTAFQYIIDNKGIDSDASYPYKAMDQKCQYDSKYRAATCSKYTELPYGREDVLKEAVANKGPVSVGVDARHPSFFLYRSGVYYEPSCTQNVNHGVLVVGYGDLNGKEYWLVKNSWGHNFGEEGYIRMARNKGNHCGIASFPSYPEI

Procathepsin L = Procathepsin L (Homo sapiens, UniProt P07711); test: Inhibition of human recombinant cathepsin L after 10 mins
Chain of Procathepsin L (P07711 whole entry): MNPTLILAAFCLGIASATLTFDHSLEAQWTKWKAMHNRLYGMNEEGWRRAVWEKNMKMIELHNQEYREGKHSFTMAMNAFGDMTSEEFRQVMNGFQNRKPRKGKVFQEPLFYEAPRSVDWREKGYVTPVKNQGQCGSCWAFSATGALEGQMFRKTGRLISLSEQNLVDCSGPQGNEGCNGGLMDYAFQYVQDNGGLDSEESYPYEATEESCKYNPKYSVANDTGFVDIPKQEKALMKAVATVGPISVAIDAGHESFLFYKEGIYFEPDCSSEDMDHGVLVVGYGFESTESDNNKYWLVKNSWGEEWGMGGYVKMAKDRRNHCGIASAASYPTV

Pro-cathepsin H = biological target: T6, Pro-cathepsin H (Homo sapiens, UniProt P09668); test: Inhibition of human recombinant cathepsin H after 10 mins
T6 sequence (P09668 whole entry): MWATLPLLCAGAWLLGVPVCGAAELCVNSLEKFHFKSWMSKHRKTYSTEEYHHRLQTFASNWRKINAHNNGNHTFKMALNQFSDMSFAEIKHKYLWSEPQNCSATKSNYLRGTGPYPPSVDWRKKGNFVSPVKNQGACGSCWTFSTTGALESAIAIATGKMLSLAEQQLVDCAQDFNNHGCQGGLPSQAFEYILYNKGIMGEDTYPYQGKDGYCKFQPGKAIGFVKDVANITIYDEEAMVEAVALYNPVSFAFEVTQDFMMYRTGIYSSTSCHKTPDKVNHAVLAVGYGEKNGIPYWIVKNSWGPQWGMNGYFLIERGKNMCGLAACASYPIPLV

Neutrophil elastase [6] = biological target: T7, Neutrophil elastase (Homo sapiens, UniProt P08246); test: Blockade of neutrophil elastase processing in human U937 cells after 7 days by fluorogenic substrate cleavage assay; type: cell-based, U-937
T7 sequence (P08246 whole entry): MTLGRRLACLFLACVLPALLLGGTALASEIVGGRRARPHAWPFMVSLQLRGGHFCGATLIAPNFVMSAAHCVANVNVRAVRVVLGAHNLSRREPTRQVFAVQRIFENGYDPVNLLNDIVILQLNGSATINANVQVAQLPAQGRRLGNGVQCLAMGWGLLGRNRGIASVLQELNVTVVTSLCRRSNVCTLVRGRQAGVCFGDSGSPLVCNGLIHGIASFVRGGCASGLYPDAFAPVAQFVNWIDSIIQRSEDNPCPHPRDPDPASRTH
Summary of the method: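 U937 seeded at 1×10^5 cells/ml with vehicle or inhibitor, passaged and diluted 10-fold into fresh medium with compound on days 3 and 5, harvested day 7. Cells washed and lysed in 20 mM Tris pH 7.5, 100 mM NaCl, 0.2% NP-40. NE rate measured with 400 μM MeOSuc-AAPV-AMC (ex 370/em 450 nm, 10 min). % inhibition vs vehicle, four wells per point.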

Dipeptidyl peptidase 1 [7] = biological target: T5, Dipeptidyl peptidase 1; test: Inhibition of cathepsin C in human U937 cells at 1 uM after 24 hrs; type: cell-based; conditions: U-937
Summary of the method: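 U937 at 0.4×10^6 cells/ml exposed 24 h to compound (final Me₂SO 0.5%), washed, lysed in 25 mM MES pH 6.0, 50 mM NaCl, 5 mM DTT, 0.2% NP-40. Protein-normalised lysate diluted 1:10 and assayed with 50 μM Gly-Arg-AMC (twice Km) at room temperature. Residual cathepsin C activity.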

U-937 [8] = test: Cytotoxicity against human U937 cells at 1 uM after 72 hrs annexin-V propidium iodide method; type: functional
Summary of the method: (§2)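 U937 plated at 0.4×10^6 cells/ml, compound in Me₂SO (final 0.5%). Cells harvested and re-seeded every 24 h in medium with freshly added inhibitor, for 72 h. Viability by annexin V-FITC/propidium iodide two-colour flow cytometry; cells negative for both stains counted viable.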

[9] = biological target: T8, Cathepsin G (Homo sapiens) (UniProt P08311); test: Inhibition of human U937 cellular [35S]methionine-labeled cathepsin G binding to aprotinin by aprotinin-agarose silver-stained SDS-PAGE method; type: cell-based; conditions: U-937, in the assay text read “SDS-PAGE fluorography” for “silver-stained SDS-PAGE”
T8 sequence (whole entry): T1 sequence (P08311 whole entry)

Cathepsin G [10] = biological target: T1, Cathepsin G; test: Inhibition of cathepsin G in human U937 cells; type: cell-based, U-937
Myeloblastin [11] = biological target: T9, Myeloblastin (Homo sapiens, UniProt P24158); test: Inhibition of proteinase-3 in human U937 cells; type: cell-based, U-937
T9 sequence (P24158 whole entry): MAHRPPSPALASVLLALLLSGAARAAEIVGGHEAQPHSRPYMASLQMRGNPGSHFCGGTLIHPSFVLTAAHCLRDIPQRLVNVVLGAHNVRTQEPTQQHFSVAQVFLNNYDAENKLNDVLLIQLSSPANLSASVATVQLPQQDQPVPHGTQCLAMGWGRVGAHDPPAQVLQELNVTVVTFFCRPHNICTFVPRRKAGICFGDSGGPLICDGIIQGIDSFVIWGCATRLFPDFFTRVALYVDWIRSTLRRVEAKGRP

[12] = biological target: Neutrophil elastase (Mus musculus) (UniProt Q3UP87); test: Inhibition of neutrophil elastase in mouse EcoM-G cells
U-937 [13] = test: Cytotoxicity against human U937 cells at 30 uM after 72 hrs annexin-V propidium iodide method; type: functional; summary of the method: as §2

| Structure (SMILES) | IC50 (Cathepsin G [1]) [nM] | IC50 (Neutrophil elastase [2]) [nM] | IC50 (Cathepsin G [3]) [nM] | IC50 (Myeloblastin [4]) [nM] | IC50 (Dipeptidyl peptidase 1 [5]) [nM] | IC50 (Cathepsin B) [nM] | IC50 (Cathepsin S) [nM] | IC50 (Procathepsin L) [nM] | IC50 (Pro-cathepsin H) [nM] | further results |
| --- | --- | --- | --- | --- | --- | --- | --- | --- | --- | --- |
| CCOC(=O)[C@H]1O[C@@H]1C(=O)N[C@@H](CC(C)C)C(=O)NCCC(C)C [ALOXISTATIN] | 1100 | > 10000 | > 10000 | > 10000 |  |  |  |  |  |  |
| CC(C)C[C@H](NC(=O)[C@H]1O[C@@H]1C(=O)O)C(=O)NCCCCN=C(N)N [E-64] |  |  |  |  | 770 | 10 | 7 | 13 | 190 |  |
| CC(C)C[C@@H](NC(=O)N1CCOCC1)C(=O)N[C@@H](/C=C/S(=O)(=O)c1ccccc1)CCc1ccccc1 |  | 25500 | 39800 | 21200 | > 10000 | 1360 | 1 |  |  |  |
| N#C[C@]1(NC(=O)C(N)Cc2cncs2)C[C@H]1c1ccccc1 (some centres undefined) |  | 7930 | > 50000 |  | 790 |  |  |  |  |  |
| N#C[C@]1(NC(=O)[C@@H](N)Cc2ccccc2F)C[C@H]1c1ccccc1 | 1200 | 5490 | 17600 | 4550 | > 220 | > 3000 | 1600 | 560 |  | IC50 (Neutrophil elastase [6]): 1900 nM |
| [N-]=[N+]=CC(=O)[C@H](Cc1ccccc1)NC(=O)CN (H-Gly-Phe-CHN2) |  |  |  |  |  |  |  |  |  | inhibition (Dipeptidyl peptidase 1 [7]): 100%; Activity (U-937 [8]): 32% |
| Cc1cc(C)cc(CC(NC(=O)C(c2ccccc2)c2ccccc2)C(=O)NCC#N)c1 (centres undefined) |  | > 50000 | > 50000 |  |  | 40 | 470 | 90 |  |  |
| CCC[C@@H](NC(=O)N1C(=O)C(CC)(CC)[C@@H]1Oc1ccc(C(=O)N2CCN(C)CC2)cc1)c1ccc2c(c1)OCO2 |  |  |  |  |  |  |  |  |  | Activity [9]: inactive |
| [N-]=[N+]=CC(=O)[C@H](Cc1ccc(I)cc1)NC(=O)CN (H-Gly-[Phe(4-I)]-CHN2) |  |  |  |  | 1 | 2940 | > 50000 | 29500 | 9800 | IC50 (Cathepsin G [10]): > 50000 nM; IC50 (Myeloblastin [11]): > 50000 nM; IC50 [12]: > 50000 nM |
| N#C[C@@]1(NC(=O)C(N)Cc2sccc2F)C[C@@H]1c1ccccc1 (some centres undefined) | 90 | 150 | 690 | 150 |  | > 50000 | 33400 | 15500 | > 50000 | IC50 (Cathepsin G [10]): > 10000 nM; IC50 (Neutrophil elastase [6]): 170 nM; IC50 [12]: > 10000 nM |
| C[C@H](N)C(=O)N[C@@H](Cc1ccc(I)cc1)C(=O)C=[N+]=[N-] |  |  |  |  |  |  |  |  |  | inhibition (Dipeptidyl peptidase 1 [7]): 99.6%; Activity (U-937 [8]): 32%; Activity [9]: Active |
| N#C[C@]1(NC(=O)C(N)Cc2cccs2)C[C@H]1c1ccccc1.O=C(O)C(F)(F)F (single isomer, unassigned) | > 50000 | > 50000 | > 50000 | > 50000 | > 30000 | > 50000 | > 50000 | > 50000 | > 50000 | Activity (U-937 [13]): 98%; IC50 (Neutrophil elastase [6]): > 30000 nM |
| CCC[C@H](NC(=O)C(CC(C)C)NC(=O)c1ccc(-c2ccc(I)cc2)cc1)C(=O)[CH-][N+]#N (some centres undefined) |  |  |  |  | 450 | 65 | 9 | 10 |  |  |
| CS(=O)(=O)C[C@H](N[C@@H](c1ccc(Br)cc1)C(F)(F)F)C(=O)NC1(C#N)CC1 | > 50000 | > 50000 | > 50000 |  | > 10000 | 280 | 10 | 430 | > 50000 |  |
| N#[N+][CH-]C(=O)[C@H](Cc1ccccc1)NC(=O)CN |  |  |  |  | 51 | > 30000 |  | 25500 | 29000 |  |
